Reference: ChEMBL document CHEMBL1124774, “Synthesis and biological activity of some derivatives of rifamycin P” (1990)
Converted amounts (≈) assume the structure as drawn.

Experiments:
Mycolicibacterium phlei [1] = test: In vitro activity of compound against rapidly growing Mycobacterium phlei 141; assay type: functional
Outline: (§1)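 Medium was Middlebrook 7H10 agar with 2% glycerol and 10% OADC. Organisms from Loevenstein-Jensen slants were grown in 7H9 broth with 0.5% Tween and 10% OADC, adjusted to McFarland no. 1, and spotted with a multipoint inoculator. Sealed plates were incubated at 22, 30 or 37 °C for 4-20 days depending on strain.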

Neisseria gonorrhoeae = test: In vitro antibacterial activity of compound against Neisseria gonorrhoeae ISM 68/126; assay type: functional
Mycolicibacterium phlei [2] = test: In vitro activity of compound against rapidly growing Mycobacterium phlei 1283; assay type: functional; outline: as §1
Mycobacterium xenopi [3] = test: In vitro activity of compound against slowl growingy Mycobacterium xenopi 555; assay type: functional; outline: as §1
Mycobacterium marinum [4] = test: In vitro activity of compound against slowly growing Mycobacterium marinum 1393; assay type: functional; outline: as §1
[5] = system: Mycolicibacterium fortuitum; test: In vitro activity compound against rapidly growing Mycobacterium fortuitum 1302; assay type: functional; outline: as §1
Mycobacterium marinum [6] = test: In vitro activity of compound against slowly growing Mycobacterium marinum 1447; assay type: functional; outline: as §1
Mycobacterium avium = test: 50% inhibition of the 20 Mycobacterium (MAC) avium complex clinical isolates; assay type: functional
Outline: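 Agar-dilution MICs, 2-fold dilutions over 128-0.0001 μg/mL, on Middlebrook 7H10 agar with 2% glycerol and 10% OADC. Organisms from Loevenstein-Jensen slants were grown in 7H9 broth with 0.5% Tween and 10% OADC, adjusted to McFarland no. 1, and spotted with a multipoint inoculator. Plates were sealed and incubated at 22, 30 or 37 °C for 4-20 days depending on strain.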

Mycobacterium kansasii [7] = test: In vitro activity compound against slowly growing Mycobacterium kansasii 1291; assay type: functional; outline: as §1
Klebsiella pneumoniae = test: In vitro antibacterial activity of compound against Klebsiella pneumoniae ISM; assay type: functional
[8] = system: Staphylococcus epidermidis; test: In vitro antibacterial activity of compound against Staphylococcus epidermidis ATCC 12228; assay type: functional
Outline: (§2)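 Twofold microdilution MIC in Iso-Sensitest broth over 128-0.0001 µg/mL. Inoculum was 10^4 cfu/mL, with incubation at 37 °C for 18-24 h.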

[9] = system: Mycobacterium scrofulaceum; test: In vitro activity of compound against slowly growing Mycobacterium scrofulaceum 1293; assay type: functional; outline: as §1
[10] = system: Mycolicibacterium flavescens; test: In vitro activity of compound against rapidly growing Mycobacterium flavescens 1284; assay type: functional; outline: as §1
[11] = system: Mycolicibacterium fortuitum; test: In vitro activity of compound against rapidly growing Mycobacterium fortuitum 140; assay type: functional; outline: as §1
Staphylococcus aureus [12] = test: In vitro antibacterial activity of compound against Staphylococcus aureus Tour L 165; assay type: functional; outline: as §2
Mycobacterium kansasii [13] = test: In vitro activity of compound against slowly growing Mycobacterium kansasii 1299; assay type: functional; outline: as §1
Mycobacterium marinum [14] = test: In vitro activity of compound against slowly growing Mycobacterium marinum 1390; assay type: functional; outline: as §1
[15] = system: Mycobacterium scrofulaceum; test: In vitro activity of compound against slowly growing Mycobacterium scrofulaceum 1292; assay type: functional; outline: as §1
Mycobacterium marinum [16] = test: In vitro activity of compound against slowly growing Mycobacterium marinum 1391; assay type: functional; outline: as §1
Streptococcus pneumoniae = test: In vitro antibacterial activity of compound against Streptococcus pneumoniae UC 41; assay type: functional
Outline: (§3)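 Streptococcal MICs were run by twofold microdilution in Todd-Hewitt broth over 128-0.0001 µg/mL. Inoculum was 10^4 cfu/mL, with incubation at 37 °C for 18-24 h.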

Mycobacterium marinum [17] = test: In vitro activity of compound against slowly growing Mycobacterium marinum 1394; assay type: functional; outline: as §1
[18] = system: Mycobacterium scrofulaceum; test: In vitro activity of compound against slowly growing Mycobacterium scrofulaceum 1301; assay type: functional; outline: as §1
[19] = system: Mycolicibacterium fortuitum; test: In vitro activity of compound against rapidly growing Mycobacterium fortuitum 1287; assay type: functional; outline: as §1
[20] = system: Mycolicibacterium fortuitum; test: In vitro activity compound against rapidly growing Mycobacterium fortuitum 1440; assay type: functional; outline: as §1
Mycobacterium gordonae [21] = test: In vitro activity of compound against slowly growing Mycobacterium gordonae 1294; assay type: functional; outline: as §1
Mycobacterium xenopi [22] = test: In vitro activity of compound against slowly growing Mycobacterium xenopi 554; assay type: functional; outline: as §1
Enterococcus faecalis = test: In vitro antibacterial activity of compound against Streptococcus faecalis ATCC 7080.; assay type: functional; outline: as §2
Staphylococcus aureus [23] = test: Activity in the murine model (subcutaneous route) of Staphylococcus aureus tour septicemia; assay type: functional; conditions: sc
Outline: (§4)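 Male and female CD1 mice (18-22 g) were infected ip with S. aureus Tour. The challenge was set so untreated mice died within 48 h. Groups were five mice, dosed once daily for 3 days starting immediately after infection. ED50 was calculated on day 10 from the percentage surviving at each dose.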

[24] = system: Mycolicibacterium fortuitum; test: In vitro activity of compound against rapidly growing Mycobacterium fortuitum 1285; assay type: functional; outline: as §1
Streptococcus pyogenes = test: In vitro antibacterial activity of compound against Streptococcus pyogenes C 203 SKF 13400; assay type: functional; outline: as §3
[25] = system: Mycobacterium scrofulaceum; test: In vitro activity of compound against slowly growing Mycobacterium scrofulaceum 1297; assay type: functional; outline: as §1
Mycolicibacterium phlei [26] = test: In vitro activity of compound against rapidly growing Mycobacterium phlei 1289; assay type: functional; outline: as §1
[27] = system: Mycolicibacterium fortuitum; test: In vitro activity of compound against rapidly growing Mycobacterium fortuitum 645; assay type: functional; outline: as §1
Pseudomonas aeruginosa = test: In vitro antibacterial activity of compound against Pseudomonas aeruginosa ATCC 10145; assay type: functional; outline: as §2
Mycobacterium marinum [28] = test: In vitro activity of compound against slowly growing Mycobacterium marinum 1392 h; assay type: functional; outline: as §1
Staphylococcus aureus [29] = test: Activity in the murine model (OS route) of Staphylococcus aureus tour septicemia; assay type: functional; outline: as §4
[30] = system: Mycobacterium tuberculosis; test: In vitro antibacterial activity of compound against Mycobacterium tuberculosis H37Rv ATCC 9660; assay type: functional
Mycobacterium gordonae [31] = test: In vitro activity of compound against slowly growing Mycobacterium gordonae 1441; assay type: functional; outline: as §1
[32] = system: Mycolicibacterium flavescens; test: In vitro activity of compound against rapidly growing Mycobacterium flavescens 1286; assay type: functional; outline: as §1
Haemophilus influenzae = test: In vitro antibacterial activity of compound against Haemophilus influenzae ATCC 19418; assay type: functional
Mycobacterium marinum [33] = test: In vitro activity of compound against slowly growing Mycobacterium marinum 1388; assay type: functional; outline: as §1
Mycobacterium kansasii [34] = test: In vitro activity compound against slowly growing Mycobacterium kansasii 1298; assay type: functional; outline: as §1
Mycobacteroides chelonae = test: In vitro activity of compound against rapidly growing Mycobacterium chelonae 1443
Mycobacterium xenopi [35] = test: In vitro activity of compound against slowly growing Mycobacterium xenopi 556; assay type: functional; outline: as §1
[36] = system: Mycolicibacterium fortuitum; test: In vitro activity of compound against rapidly growing Mycobacterium fortuitum 114; assay type: functional; outline: as §1
[37] = system: Mycolicibacterium fortuitum; test: In vitro activity of compound against rapidly growing Mycobacterium fortuitum 646; assay type: functional; outline: as §1
Mycobacterium xenopi [38] = test: In vitro activity compound against slowly growing Mycobacterium xenopi 1446; assay type: functional; outline: as §1

Compound: COC1/C=C/OC2(C)Oc3c(C)c(O)c4c(O)c(c(C=NN5CCN(C6CCCC6)CC5)c(O)c4c3C2=O)NC(=O)/C(C)=C\C=C\C(C)C(O)C(C)C(O)C(C)C(OC(C)=O)C1C (configuration not stated)
- MIC (Mycolicibacterium phlei [1]): 0.016 µg/mL (≈ 0.0182 µM)
- MIC (Neisseria gonorrhoeae): 0.5 µg/mL (≈ 0.57 µM)
- MIC (Mycolicibacterium phlei [2]): 0.063 µg/mL (≈ 0.0718 µM)
- MIC (Mycobacterium xenopi [3]): 0.25 µg/mL (≈ 0.285 µM)
- MIC (Mycobacterium marinum [4]): 0.125 µg/mL (≈ 0.143 µM)
- MIC [5]: 0.5 µg/mL (≈ 0.57 µM)
- MIC (Mycobacterium marinum [6]): 0.125 µg/mL (≈ 0.143 µM)
- MIC50 (Mycobacterium avium): 1 µg/mL (≈ 1.14 µM)
- MIC (Mycobacterium kansasii [7]): 4 µg/mL (≈ 4.56 µM)
- MIC (Klebsiella pneumoniae): 32 µg/mL (≈ 36.5 µM)
- MIC [8]: 0.063 µg/mL (≈ 0.0718 µM)
- MIC [9]: 0.032 µg/mL (≈ 0.0365 µM)
- MIC [10]: 32 µg/mL (≈ 36.5 µM)
- MIC [11]: 32 µg/mL (≈ 36.5 µM)
- MIC (Staphylococcus aureus [12]): 0.063 µg/mL (≈ 0.0718 µM)
- MIC (Mycobacterium kansasii [13]): 2 µg/mL (≈ 2.28 µM)
- MIC (Mycobacterium marinum [14]): 0.5 µg/mL (≈ 0.57 µM)
- MIC [15]: 0.016 µg/mL (≈ 0.0182 µM)
- MIC (Mycobacterium marinum [16]): 0.125 µg/mL (≈ 0.143 µM)
- MIC (Streptococcus pneumoniae): 0.063 µg/mL (≈ 0.0718 µM)
- MIC (Mycobacterium marinum [17]): 0.125 µg/mL (≈ 0.143 µM)
- MIC [18]: 4 µg/mL (≈ 4.56 µM)
- MIC [19]: 1 µg/mL (≈ 1.14 µM)
- MIC [20]: 32 µg/mL (≈ 36.5 µM)
- MIC (Mycobacterium gordonae [21]): 0.5 µg/mL (≈ 0.57 µM)
- MIC (Mycobacterium xenopi [22]): 0.25 µg/mL (≈ 0.285 µM)
- MIC (Enterococcus faecalis): 2 µg/mL (≈ 2.28 µM)
- ED50 (Staphylococcus aureus [23]): 0.18 mg/kg
- MIC [24]: 4 µg/mL (≈ 4.56 µM)
- MIC (Streptococcus pyogenes): 0.063 µg/mL (≈ 0.0718 µM)
- MIC [25]: 0.063 µg/mL (≈ 0.0718 µM)
- MIC (Mycolicibacterium phlei [26]): 2 µg/mL (≈ 2.28 µM)
- MIC [27]: 2 µg/mL (≈ 2.28 µM)
- MIC (Pseudomonas aeruginosa): 8 µg/mL (≈ 9.12 µM)
- MIC (Mycobacterium marinum [28]): 0.125 µg/mL (≈ 0.143 µM)
- ED50 (Staphylococcus aureus [29]): 0.22 mg/kg
- MIC [30]: 0.063 µg/mL (≈ 0.0718 µM)
- MIC (Mycobacterium gordonae [31]): 1 µg/mL (≈ 1.14 µM)
- MIC [32]: 0.125 µg/mL (≈ 0.143 µM)
- MIC (Haemophilus influenzae): 0.5 µg/mL (≈ 0.57 µM)
- MIC (Mycobacterium marinum [33]): 0.125 µg/mL (≈ 0.143 µM)
- MIC (Mycobacterium kansasii [34]): 0.063 µg/mL (≈ 0.0718 µM)
- MIC (Mycobacteroides chelonae): > 128 µg/mL
- MIC (Mycobacterium xenopi [35]): 0.5 µg/mL (≈ 0.57 µM)
- MIC [36]: 32 µg/mL (≈ 36.5 µM)
- MIC [37]: 32 µg/mL (≈ 36.5 µM)
- MIC (Mycobacterium xenopi [38]): 0.25 µg/mL (≈ 0.285 µM)
